What was measured:
Assay type in all cases: functional
Malme-3M = assay: Growth inhibition of human MALME-3M cells incubated for 48 hrs by sulforhodamine B assay
Outline: (§1)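 NCI-60 screen: cells were exposed for 48 h to compound or vehicle, and growth was read as sulforhodamine B optical density before and after exposure. In the single-dose test at 10⁻⁵ M, percent growth was taken relative to vehicle control and time-zero cell number. In the five-dose test (10⁻⁴ to 10⁻⁸ M), GI₅₀ was the molar concentration causing 50% growth inhibition.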

NCI-H322M = assay: Growth inhibition of human NCI-H322M cells incubated for 48 hrs by sulforhodamine B assay; outline: as §1
OVCAR-3 = assay: Growth inhibition of human OVCAR3 cells incubated for 48 hrs by sulforhodamine B assay; settings: OVCAR-3, 48 h
Outline: (§2)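 NCI-60 five-dose study at 10⁻⁴, 10⁻⁵, 10⁻⁶, 10⁻⁷ and 10⁻⁸ M, 48 h incubation. Growth determined from sulforhodamine B optical density before and after exposure, relative to vehicle control and time-zero counts. GI₅₀ is the molar concentration giving 50% growth inhibition.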

CAKI-1 = assay: Growth inhibition of human Caki1 cells incubated for 48 hrs by sulforhodamine B assay; settings: CAKI-1, 48 h; outline: as §1
MDA-MB-435 = assay: Growth inhibition of human MDA-MB-435 cells at 10 uM after 48 hrs by sulforhodamine B assay relative to control; settings: MDA-MB-435, 48 h, values are per cent of control
Outline: (§3)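 NCI-60 single-dose screen. Cells exposed to 10⁻⁵ M or to vehicle for 48 h. Growth measured by sulforhodamine B optical density before and after exposure. Reported as percent growth relative to vehicle control and to time-zero cell number; negative values indicate cell kill.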

EKVX = assay: Growth inhibition of human EKVX cells incubated for 48 hrs by sulforhodamine B assay; outline: as §1
SNB-75 = assay: Growth inhibition of human SNB75 cells incubated for 48 hrs by sulforhodamine B assay; settings: SNB-75, 48 h
Outline: (§4)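 NCI-60 screen run per Rubinstein protocol. Sulforhodamine B optical density was read before and after 48 h exposure to compound or vehicle. The single-dose pass at 10⁻⁵ M reported percent growth relative to vehicle control and time-zero cell number. The five-dose follow-up used 10⁻⁴ to 10⁻⁸ M, giving GI₅₀ as the molar concentration causing 50% growth inhibition.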

KM12 = assay: Growth inhibition of human KM12 cells at 10 uM after 48 hrs by sulforhodamine B assay relative to control; settings: KM12, 48 h, values are per cent of control; outline: as §3
SW-620 = assay: Growth inhibition of human SW620 cells incubated for 48 hrs by sulforhodamine B assay; settings: SW-620, 48 h; outline: as §4
SK-MEL-2 = assay: Growth inhibition of human SK-MEL-2 cells incubated for 48 hrs by sulforhodamine B assay; settings: SK-MEL-2, 48 h; outline: as §2
SK-MEL-5 = assay: Growth inhibition of human SK-MEL-5 cells at 10 uM after 48 hrs by sulforhodamine B assay relative to control; settings: SK-MEL-5, 48 h, values are per cent of control; outline: as §3
T47D = assay: Growth inhibition of human T47D cells incubated for 48 hrs by sulforhodamine B assay; outline: as §1
OVCAR-5 = assay: Growth inhibition of human OVCAR5 cells incubated for 48 hrs by sulforhodamine B assay; settings: OVCAR-5, 48 h; outline: as §1
HCT-116 = assay: Growth inhibition of human HCT116 cells incubated for 48 hrs by sulforhodamine B assay; settings: HCT-116, 48 h; outline: as §2
TK-10 = assay: Growth inhibition of human TK10 cells incubated for 48 hrs by sulforhodamine B assay; settings: TK-10, 48 h; outline: as §1
NCI-H460 = assay: Growth inhibition of human NCI-H460 cells incubated for 48 hrs by sulforhodamine B assay; settings: NCI-H460, 48 h; outline: as §1
CCRF-CEM = assay: Growth inhibition of human CCRF-CEM cells incubated for 48 hrs by sulforhodamine B assay; outline: as §2
A498 [1] = assay: Growth inhibition of human A498 cells at 10 uM after 48 hrs by sulforhodamine B assay relative to control; settings: A498, 48 h, values are per cent of control; outline: as §3
IGROV-1 = assay: Growth inhibition of human IGROV1 cells incubated for 48 hrs by sulforhodamine B assay; settings: IGROV-1, 48 h; outline: as §2
MOLT-4 = assay: Growth inhibition of human MOLT4 cells incubated for 48 hrs by sulforhodamine B assay; settings: MOLT-4, 48 h; outline: as §2
A549 = assay: Growth inhibition of human A549/ATCC cells incubated for 48 hrs by sulforhodamine B assay; settings: A549, 48 h; outline: as §2
NCI-H226 = assay: Growth inhibition of human NCI-H226 cells incubated for 48 hrs by sulforhodamine B assay; settings: NCI-H226, 48 h; outline: as §1
SF-268 = assay: Growth inhibition of human SF268 cells incubated for 48 hrs by sulforhodamine B assay; settings: SF-268, 48 h; outline: as §2
BT-549 = assay: Growth inhibition of human BT549 cells incubated for 48 hrs by sulforhodamine B assay; settings: BT-549, 48 h; outline: as §1
MDA-MB-468 = assay: Growth inhibition of human MDA-MB-468 cells incubated for 48 hrs by sulforhodamine B assay; settings: MDA-MB-468, 48 h; outline: as §2
UO-31 = assay: Growth inhibition of human UO31 cells incubated for 48 hrs by sulforhodamine B assay; settings: UO-31, 48 h; outline: as §4
OVCAR-8 = assay: Growth inhibition of human OVCAR8 cells incubated for 48 hrs by sulforhodamine B assay; settings: OVCAR-8, 48 h; outline: as §1
UACC-257 = assay: Growth inhibition of human UACC257 cells incubated for 48 hrs by sulforhodamine B assay; settings: UACC-257, 48 h; outline: as §1
SK-OV-3 = assay: Growth inhibition of human SKOV3 cells incubated for 48 hrs by sulforhodamine B assay; settings: SK-OV-3, 48 h; outline: as §4
SN12C = assay: Growth inhibition of human SN12C cells incubated for 48 hrs by sulforhodamine B assay; outline: as §1
A498 [2] = assay: Growth inhibition of human A498 cells incubated for 48 hrs by sulforhodamine B assay; settings: A498, 48 h; outline: as §2
SF-539 = assay: Growth inhibition of human SF539 cells at 10 uM after 48 hrs by sulforhodamine B assay relative to control; settings: SF-539, 48 h, values are per cent of control; outline: as §3

`COc1ccc(/C(=C/c2ccc3ccccc3c2)c2nnn[nH]2)cc1OC` showed a GI50 (Malme-3M) of 3.08 µM, a GI50 (NCI-H322M) of 6.88 µM and a GI50 (OVCAR-3) of 1.69 µM. It also gave a GI50 (CAKI-1) of 2.24 µM, a growth, % of control at 10 µM (MDA-MB-435) of -41% and a GI50 (EKVX) of 18.2 µM. It also gave a GI50 (SNB-75) of 2.51 µM, a growth, % of control at 10 µM (KM12) of 24.5% and a GI50 (SW-620) of 1.36 µM. The GI50 (SK-MEL-2) was 4.36 µM, the growth, % of control at 10 µM (SK-MEL-5) was 23.5% and the GI50 (T47D) was 28.2 µM. It also gave a GI50 (OVCAR-5) of 6.08 µM, a GI50 (HCT-116) of 2.42 µM and a GI50 (TK-10) of 18.5 µM. For the same compound, the GI50 (NCI-H460) was 2.81 µM, the GI50 (CCRF-CEM) was 3.33 µM and the growth, % of control at 10 µM (A498 [1]) was 14.5%. For the same compound, the GI50 (IGROV-1) was 4.23 µM, the GI50 (MOLT-4) was 4.16 µM and the GI50 (A549) was 3.8 µM. It also gave a GI50 (NCI-H226) greater than 100 µM, a GI50 (SF-268) of 6.55 µM and a GI50 (BT-549) of 10.9 µM. It also gave a GI50 (MDA-MB-468) of 21.5 µM, a GI50 (UO-31) of 5.59 µM and a GI50 (OVCAR-8) of 7.1 µM. For the same compound, the GI50 (UACC-257) was 56.6 µM, the GI50 (SK-OV-3) was 3.63 µM and the GI50 (SN12C) was 9.97 µM.
With `COc1ccc(/C=C(/c2cc(OC)c(OC)c(OC)c2)c2nnn[nH]2)cc1O` the GI50 (OVCAR-3) was less than 0.01 µM, the growth, % of control at 10 µM (MDA-MB-435) was -8.4% and the GI50 (SNB-75) was less than 0.01 µM. For the same compound, the GI50 (A498 [2]) was less than 0.01 µM, the growth, % of control at 10 µM (KM12) was -1.73% and the GI50 (SW-620) was less than 0.01 µM. The GI50 (SK-MEL-2) was less than 0.01 µM, the growth, % of control at 10 µM (SK-MEL-5) was -54% and the GI50 (HCT-116) was less than 0.01 µM. The GI50 (CCRF-CEM) was less than 0.01 µM, the growth, % of control at 10 µM (A498 [1]) was -3.5% and the GI50 (IGROV-1) was less than 0.01 µM. The GI50 (MOLT-4) was less than 0.01 µM, the GI50 (A549) was less than 0.01 µM and the growth, % of control at 10 µM (SF-539) was -1.97%. For the same compound, the GI50 (SF-268) was less than 0.01 µM, the GI50 (MDA-MB-468) was less than 0.01 µM and the GI50 (UO-31) was less than 0.01 µM. It also gave a GI50 (SK-OV-3) of less than 0.01 µM.

— ChEMBL document CHEMBL4371053, “A novel tetrazole analogue of resveratrol is a potent anticancer agent” (Bioorg Med Chem Lett, 2019)
